From ChEMBL document CHEMBL1124366, “Synthesis and biological properties of N63-carboxamides of teicoplanin antibiotics. Structure-activity relationships” (J Med Chem, 1989)
≈ marks a conversion by molar mass, not a printed value.

Columns and labels:
Assay type in all cases: functional
[1] = tested on: Streptococcus pyogenes; assay: In vitro minimum inhibitory concentration against Streptococcus pyogenes C 203
[2] = tested on: Proteus vulgaris; assay: In vitro minimum inhibitory concentration against Proteus vulgaris X 19 ATCC 881
[3] = tested on: Streptococcus pneumoniae; assay: In vitro minimum inhibitory concentration against Streptococcus pneumoniae UC41
[4] = tested on: Staphylococcus epidermidis; assay: In vitro minimum inhibitory concentration against Staphylococcus epidermis ATCC 12228
[5] = tested on: Enterococcus faecalis; assay: In vitro minimum inhibitory concentration against Streptococcus faecalis ATCC 7080
[6] = tested on: Staphylococcus aureus; assay: In vitro minimum inhibitory concentration against Staphylococcus aureus Tour
[7] = tested on: Streptococcus pyogenes; assay: Subcutaneously administration into mice infected with Streptococcus pyogenes C 203; settings: sc
In short: (§1)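 Mice (five per treatment group, five groups) infected intraperitoneally with about 10⁵ cells of Strep. pyogenes C 203, about 100× the LD50. ED50 (mg/kg) was calculated from the percentage of mice surviving at each dose on day 7.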

[8] = tested on: Pseudomonas aeruginosa; assay: In vitro minimum inhibitory concentration against Pseudomonas aeruginosa ATCC 10145
[9] = tested on: Escherichia coli; assay: In vitro minimum inhibitory concentration against Escherichia coli SKF 12140
[10] = tested on: Streptococcus pyogenes; assay: In vivo effective dose given perorally to mice infected with Streptococcus pyogenes C 203; settings: po; in short: as §1
[11] = tested on: Staphylococcus haemolyticus; assay: In vitro minimum inhibitory concentration against Staphylococcus hemolyticus 602 cell line; settings: strain 602

SMILES	MIC [1] [µg/mL]	MIC [2] [µg/mL]	MIC [3] [µg/mL]	MIC [4] [µg/mL]	MIC [5] [µg/mL]	MIC [6] [µg/mL]	ED50 [7] [mg/kg]	MIC [8] [µg/mL]	MIC [9] [µg/mL]	ED50 [10] [mg/kg]	MIC [11] [µg/mL]
N[C@H]1C(=O)N[C@@H]2Cc3ccc(c(Cl)c3)Oc3cc4cc(c3O)Oc3ccc(cc3Cl)[C@@H](O)[C@@H]3NC(=O)[C@H](NC(=O)[C@@H]4NC(=O)[C@@H](NC2=O)c2cc(O)cc(c2)Oc2cc1ccc2O)c1ccc(O)c(c1)-c1c(O)cc(O)cc1[C@@H](C(=O)NCCN1CCOCC1)NC3=O	0.12 (≈ 0.0915 µM)	128 (≈ 97.6 µM)	0.12 (≈ 0.0915 µM)	0.016 (≈ 0.0122 µM)	0.12 (≈ 0.0915 µM)	0.06 (≈ 0.0458 µM)	2.2	64 (≈ 48.8 µM)	16 (≈ 12.2 µM)	–	–
N[C@H]1C(=O)N[C@@H]2Cc3ccc(c(Cl)c3)Oc3cc4cc(c3O)Oc3ccc(cc3Cl)[C@@H](O)[C@@H]3NC(=O)[C@H](NC(=O)[C@@H]4NC(=O)[C@@H](NC2=O)c2cc(O)cc(c2)Oc2cc1ccc2O)c1ccc(O)c(c1)-c1c(O)cc(O)cc1[C@@H](C(=O)N1CCOCC1)NC3=O	0.12 (≈ 0.0946 µM)	64 (≈ 50.5 µM)	0.12 (≈ 0.0946 µM)	0.016 (≈ 0.0126 µM)	0.12 (≈ 0.0946 µM)	0.06 (≈ 0.0473 µM)	1.02	64 (≈ 50.5 µM)	16 (≈ 12.6 µM)	–	–
N[C@H]1C(=O)N[C@@H]2Cc3ccc(c(Cl)c3)Oc3cc4cc(c3O)Oc3ccc(cc3Cl)[C@@H](O)[C@@H]3NC(=O)[C@H](NC(=O)[C@@H]4NC(=O)[C@@H](NC2=O)c2cc(O)cc(c2)Oc2cc1ccc2O)c1ccc(O)c(c1)-c1c(O)cc(O)cc1[C@@H](C(=O)NC1CN2CCC1CC2)NC3=O (some centres not stated)	0.06 (≈ 0.0459 µM)	64 (≈ 49 µM)	0.06 (≈ 0.0459 µM)	0.06 (≈ 0.0459 µM)	0.12 (≈ 0.0918 µM)	0.12 (≈ 0.0918 µM)	0.46	32 (≈ 24.5 µM)	8 (≈ 6.12 µM)	–	–
CC(=O)N[C@@H]1[C@H](O[C@@H]2c3ccc(c(Cl)c3)Oc3cc4cc(c3O[C@@H]3O[C@@H](CO)[C@@H](O)[C@H](O)[C@@H]3NC(=O)CCCCCCC(C)C)Oc3ccc(cc3Cl)C[C@H]3NC(=O)[C@H](N)c5ccc(O)c(c5)Oc5cc(O)cc(c5)[C@H](NC3=O)C(=O)N[C@H]4C(=O)N[C@H]3C(=O)N[C@@H]2C(=O)N[C@H](C(=O)NCCCCN)c2cc(O)cc(O[C@H]4O[C@H](CO)[C@@H](O)[C@@H](O)[C@@H]4O)c2-c2cc3ccc2O)O[C@@H](CO)[C@@H](O)[C@@H]1O	0.06 (≈ 0.0308 µM)	–	0.12 (≈ 0.0615 µM)	0.06 (≈ 0.0308 µM)	0.12 (≈ 0.0615 µM)	0.12 (≈ 0.0615 µM)	0.07	–	–	90	0.12 (≈ 0.0615 µM)
CCN1CCCC1CNC(=O)[C@H]1NC(=O)[C@H]2NC(=O)[C@H](NC(=O)[C@@H]3NC(=O)[C@H]4NC(=O)[C@@H](Cc5ccc(c(Cl)c5)Oc5cc3cc(c5O[C@@H]3O[C@@H](CO)[C@@H](O)[C@H](O)[C@@H]3NC(=O)CCCCCCC(C)C)Oc3ccc(cc3Cl)[C@H]2O[C@@H]2O[C@@H](CO)[C@@H](O)[C@H](O)[C@@H]2NC(C)=O)NC(=O)[C@H](N)c2ccc(O)c(c2)Oc2cc(O)cc4c2)c2ccc(O)c(c2)-c2c(O[C@H]3O[C@H](CO)[C@@H](O)[C@@H](O)[C@@H]3O)cc(O)cc21 (some centres not stated)	0.06 (≈ 0.0302 µM)	–	0.06 (≈ 0.0302 µM)	0.06 (≈ 0.0302 µM)	0.12 (≈ 0.0603 µM)	0.12 (≈ 0.0603 µM)	0.1	–	–	140	0.12 (≈ 0.0603 µM)
CC(=O)N[C@@H]1[C@H](O[C@@H]2c3ccc(c(Cl)c3)Oc3cc4cc(c3O[C@@H]3O[C@@H](CO)[C@@H](O)[C@H](O)[C@@H]3NC(=O)CCCCCCC(C)C)Oc3ccc(cc3Cl)C[C@H]3NC(=O)[C@H](N)c5ccc(O)c(c5)Oc5cc(O)cc(c5)[C@H](NC3=O)C(=O)N[C@H]4C(=O)N[C@H]3C(=O)N[C@@H]2C(=O)N[C@H](C(=O)NCCCCCCN)c2cc(O)cc(O[C@H]4O[C@H](CO)[C@@H](O)[C@@H](O)[C@@H]4O)c2-c2cc3ccc2O)O[C@@H](CO)[C@@H](O)[C@@H]1O	0.06 (≈ 0.0303 µM)	–	0.12 (≈ 0.0607 µM)	0.06 (≈ 0.0303 µM)	0.12 (≈ 0.0607 µM)	0.12 (≈ 0.0607 µM)	0.14	–	–	> 300	0.12 (≈ 0.0607 µM)
CC(=O)N[C@@H]1[C@H](O[C@@H]2c3ccc(c(Cl)c3)Oc3cc4cc(c3O[C@@H]3O[C@@H](CO)[C@@H](O)[C@H](O)[C@@H]3NC(=O)CCCCCCC(C)C)Oc3ccc(cc3Cl)C[C@H]3NC(=O)[C@H](N)c5ccc(O)c(c5)Oc5cc(O)cc(c5)[C@H](NC3=O)C(=O)N[C@H]4C(=O)N[C@H]3C(=O)N[C@@H]2C(=O)N[C@H](C(=O)NCCCCN(C)C)c2cc(O)cc(O[C@H]4O[C@H](CO)[C@@H](O)[C@@H](O)[C@@H]4O)c2-c2cc3ccc2O)O[C@@H](CO)[C@@H](O)[C@@H]1O	0.06 (≈ 0.0303 µM)	–	0.12 (≈ 0.0607 µM)	0.06 (≈ 0.0303 µM)	0.12 (≈ 0.0607 µM)	0.12 (≈ 0.0607 µM)	0.1	–	–	90	0.25 (≈ 0.126 µM)
CCN(CC)CCCNC(=O)[C@H]1NC(=O)[C@H]2NC(=O)[C@H](NC(=O)[C@@H]3NC(=O)[C@H]4NC(=O)[C@@H](Cc5ccc(c(Cl)c5)Oc5cc3cc(c5O[C@@H]3O[C@@H](CO)[C@@H](O)[C@H](O)[C@@H]3NC(=O)CCCCCCC(C)C)Oc3ccc(cc3Cl)[C@H]2O[C@@H]2O[C@@H](CO)[C@@H](O)[C@H](O)[C@@H]2NC(C)=O)NC(=O)[C@H](N)c2ccc(O)c(c2)Oc2cc(O)cc4c2)c2ccc(O)c(c2)-c2c(O[C@H]3O[C@H](CO)[C@@H](O)[C@@H](O)[C@@H]3O)cc(O)cc21	0.06 (≈ 0.0301 µM)	–	0.06 (≈ 0.0301 µM)	0.12 (≈ 0.0602 µM)	0.12 (≈ 0.0602 µM)	0.12 (≈ 0.0602 µM)	0.05	–	–	90	0.12 (≈ 0.0602 µM)
CC(=O)N[C@@H]1[C@H](O[C@@H]2c3ccc(c(Cl)c3)Oc3cc4cc(c3O[C@@H]3O[C@@H](CO)[C@@H](O)[C@H](O)[C@@H]3NC(=O)CCCCCCC(C)C)Oc3ccc(cc3Cl)C[C@H]3NC(=O)[C@H](N)c5ccc(O)c(c5)Oc5cc(O)cc(c5)[C@H](NC3=O)C(=O)N[C@H]4C(=O)N[C@H]3C(=O)N[C@@H]2C(=O)N[C@H](C(=O)NCCCN2CCOCC2)c2cc(O)cc(O[C@H]4O[C@H](CO)[C@@H](O)[C@@H](O)[C@@H]4O)c2-c2cc3ccc2O)O[C@@H](CO)[C@@H](O)[C@@H]1O	0.06 (≈ 0.0299 µM)	–	0.06 (≈ 0.0299 µM)	0.12 (≈ 0.0598 µM)	0.12 (≈ 0.0598 µM)	0.12 (≈ 0.0598 µM)	0.18	–	–	> 300	0.5 (≈ 0.249 µM)
CC(=O)N[C@@H]1[C@H](O[C@@H]2c3ccc(c(Cl)c3)Oc3cc4cc(c3O[C@@H]3O[C@@H](CO)[C@@H](O)[C@H](O)[C@@H]3NC(=O)CCCCCCC(C)C)Oc3ccc(cc3Cl)C[C@H]3NC(=O)[C@H](N)c5ccc(O)c(c5)Oc5cc(O)cc(c5)[C@H](NC3=O)C(=O)N[C@H]4C(=O)N[C@H]3C(=O)N[C@@H]2C(=O)N[C@H](C(=O)NCCN)c2cc(O)cc(O[C@H]4O[C@H](CO)[C@@H](O)[C@@H](O)[C@@H]4O)c2-c2cc3ccc2O)O[C@@H](CO)[C@@H](O)[C@@H]1O	0.06 (≈ 0.0312 µM)	–	0.12 (≈ 0.0624 µM)	0.06 (≈ 0.0312 µM)	0.12 (≈ 0.0624 µM)	0.12 (≈ 0.0624 µM)	0.18	–	–	139	0.12 (≈ 0.0624 µM)
CCNCCNC(=O)[C@H]1NC(=O)[C@H]2NC(=O)[C@H](NC(=O)[C@@H]3NC(=O)[C@H]4NC(=O)[C@@H](Cc5ccc(c(Cl)c5)Oc5cc3cc(c5O[C@@H]3O[C@@H](CO)[C@@H](O)[C@H](O)[C@@H]3NC(=O)CCCCCCC(C)C)Oc3ccc(cc3Cl)[C@H]2O[C@@H]2O[C@@H](CO)[C@@H](O)[C@H](O)[C@@H]2NC(C)=O)NC(=O)[C@H](N)c2ccc(O)c(c2)Oc2cc(O)cc4c2)c2ccc(O)c(c2)-c2c(O[C@H]3O[C@H](CO)[C@@H](O)[C@@H](O)[C@@H]3O)cc(O)cc21	0.06 (≈ 0.0308 µM)	–	0.12 (≈ 0.0615 µM)	0.06 (≈ 0.0308 µM)	0.12 (≈ 0.0615 µM)	0.12 (≈ 0.0615 µM)	0.18	–	–	300	0.12 (≈ 0.0615 µM)
CC(=O)N[C@@H]1[C@H](O[C@@H]2c3ccc(c(Cl)c3)Oc3cc4cc(c3O[C@@H]3O[C@@H](CO)[C@@H](O)[C@H](O)[C@@H]3NC(=O)CCCCCCC(C)C)Oc3ccc(cc3Cl)C[C@H]3NC(=O)[C@H](N)c5ccc(O)c(c5)Oc5cc(O)cc(c5)[C@H](NC3=O)C(=O)N[C@H]4C(=O)N[C@H]3C(=O)N[C@@H]2C(=O)N[C@H](C(=O)NCCN(C)C)c2cc(O)cc(O[C@H]4O[C@H](CO)[C@@H](O)[C@@H](O)[C@@H]4O)c2-c2cc3ccc2O)O[C@@H](CO)[C@@H](O)[C@@H]1O	0.06 (≈ 0.0308 µM)	–	0.06 (≈ 0.0308 µM)	0.06 (≈ 0.0308 µM)	0.12 (≈ 0.0615 µM)	0.12 (≈ 0.0615 µM)	0.09	–	–	140	0.12 (≈ 0.0615 µM)
CC(=O)N[C@@H]1[C@H](O[C@@H]2c3ccc(c(Cl)c3)Oc3cc4cc(c3O[C@@H]3O[C@@H](CO)[C@@H](O)[C@H](O)[C@@H]3NC(=O)CCCCCCC(C)C)Oc3ccc(cc3Cl)C[C@H]3NC(=O)[C@H](N)c5ccc(O)c(c5)Oc5cc(O)cc(c5)[C@H](NC3=O)C(=O)N[C@H]4C(=O)N[C@H]3C(=O)N[C@@H]2C(=O)N[C@H](C(=O)NCCCN)c2cc(O)cc(O[C@H]4O[C@H](CO)[C@@H](O)[C@@H](O)[C@@H]4O)c2-c2cc3ccc2O)O[C@@H](CO)[C@@H](O)[C@@H]1O	0.03 (≈ 0.0155 µM)	–	0.12 (≈ 0.062 µM)	0.06 (≈ 0.031 µM)	0.12 (≈ 0.062 µM)	0.12 (≈ 0.062 µM)	0.08	–	–	89.6	0.12 (≈ 0.062 µM)
